Laboratory results from PubChem BioAssay.
Calls of active or inactive are those of the source.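 Rule for the calls, unless noted: active = inhibition at or above 50% relative to wild type and mutant plate controls; inactive = inhibition below 50%.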

Experiments:
[1] = inhibitors of TNFa-induced NFkB p65 translocation, primary screen, imaging, HUVEC, MLSMR starter and 10KST1 sets (AID 438;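 active = inhibition above 20% together with a positive visual image hit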;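 note: compound added about 3h40 before a 20 min TNFalpha stimulation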;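 for inhibition: signal is the nuclear over cytoplasmic p65 intensity ratio per well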); details: HUVEC TNFa-induced p65 nuclear translocation; cell count: measured here: nuclei count (cytotoxicity indicator), at 2.08 µM; inhibition: at 2 µM, stronger effect = higher value, 0% TNFa-plus-vehicle, 100% no-TNFa wells
[2] = inhibitors of E-selectin induction by TNFa, primary screen, imaging, HUVEC, immunofluorescence, MLSMR starter and 10KST1 sets (AID 487;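 active = visually confirmed hit in the image check and inhibition above 20%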;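 for inhibition: signal is fraction of cell area covered by stained E-selectin grains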;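 for nuclei count: 100% = median nuclei count of all wells on the same plate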); details: HUVEC TNFalpha-induced E-selectin immunofluorescence imaging, at 2 µM; inhibition: stronger effect = higher value; nuclei count: measured here: cell number, toxicity
[3] = DUSP6 inhibitors restoring Erk phosphorylation by chemical complementation, primary imaging in DUSP6-transfected HeLa (AID 609;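 active = compounds giving at least 50% inhibition in the cell-based MKP-3 phosphatase rescue imaging test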;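 for inhibition: phospho-Erk level distribution per well compared with pooled transfected vehicle control wells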); details: HeLa MKP-3 transfected, phospho-Erk imaging KS statistic, at 10 µM, cells stimulated with TPA for 15 min
[4] = target: Dual specificity protein phosphatase 6 (Homo sapiens) (UniProt Q16828); assay: as above; details: HeLa MKP-3 transfected, phospho-Erk imaging KS statistic; at 10 µM; stronger effect = higher value; cells stimulated with TPA for 15 min
[5] = target: Voltage-gated potassium channel subunit beta-2 (Rattus norvegicus) (UniProt P62483); assay: KvBeta enzyme negative modulators, primary screen, biochemical, NADPH fluorescence (AID 622;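 active = fluorescence slope higher than the sample average by over 3 SD, cut at about -0.22 in these data, passing the limit was not always enough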;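 note: slope of raw intensity against log time taken from 70 to 1610 s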); details: recombinant KvBeta, 4-cyanobenzaldehyde reduction, at 10 µM, stronger effect = higher value
[6] = target: Voltage-gated potassium channel subunit beta-2 (Rattus norvegicus) (UniProt P62483); assay: KvBeta positive modulators, primary screen, biochemical, NADPH fluorescence (AID 623;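 active = NADPH fluorescence slope more negative than the mean of all samples by about 3 SD, 99.7% confidence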;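 note: fluorescence intensity change per second fitted from 20 to 320 s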); details: Recombinant KvBeta, NADPH fluorescence decrease slope, 10 min; at 10 µM; stronger effect = lower value
[7] = target: Alpha-2C adrenergic receptor (Homo sapiens) (UniProt P18825); assay: modulators of alpha2C/GIRK thallium flux, primary screen, cell-based, HEK293 alpha2C/GIRK1/2 (AID 624;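 active = fluorescence slope after compound addition differing from the mean of all screened samples at 99.7% confidence, in either direction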;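 note: slope of fluorescence ratio to pre-addition baseline per second over 15 to 24 s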); details: thallium flux BTC fluorescence, at 10 µM, actives lie on both sides
[8] = inhibitors of larval lipid processing in zebrafish, primary screen, whole organism, PED6 fluorescence, gall bladder and intestine (AID 686;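 active = a full or partial loss of lipid-probe fluorescence in the fish gall bladder, intestine or both, judged by eye; inactive = no fluorescence loss, or compound toxic to the fish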;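 note: larvae 5 to 7 days old with five fish per well; signal comes from phospholipase A2 cleavage of quenched PED6 carried via bile; overnight exposure to compound and PED6 before scoring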); details: Zebrafish larvae PED6 lipid processing, fluorescence scoring; screened at 20 µM (by protocol)
Outline: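 Test system – live zebrafish larvae aged 5-7 days, whole organism · Buffer or medium – E3 fish medium · Reagent – quenched phospholipase substrate PED6, 100 nM final, ingested by larvae · Doses – 20 µM single dose · Incubation – overnight compound and PED6 incubation · Technique – visual fluorescence microscopy scoring of gall bladder, gut · Read-out basis – visual per-well fluorescence inhibition score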

[9] = inhibitors of Chlamydomonas gravitaxis, primary screen, whole organism, Chlamydomonas reinhardtii, WT vs cilia-less mutant, absorbance, 96-well (AID 463189); details: OD600 absorbance, 2 days, at 10 µM, stronger effect = higher value;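 note: 0% = wild type cc124 cells in DMSO and 100% = ciliumless bld1 mutant cells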
[10] = measured here: cell density z-score
[11] = measured here: nuclear c-Myc green intensity z-score
[12] = measured here: nuclear pErk red intensity z-score, stronger effect = higher value

Chain of Dual specificity protein phosphatase 6 (Homo sapiens) (Q16828 whole entry, looked up): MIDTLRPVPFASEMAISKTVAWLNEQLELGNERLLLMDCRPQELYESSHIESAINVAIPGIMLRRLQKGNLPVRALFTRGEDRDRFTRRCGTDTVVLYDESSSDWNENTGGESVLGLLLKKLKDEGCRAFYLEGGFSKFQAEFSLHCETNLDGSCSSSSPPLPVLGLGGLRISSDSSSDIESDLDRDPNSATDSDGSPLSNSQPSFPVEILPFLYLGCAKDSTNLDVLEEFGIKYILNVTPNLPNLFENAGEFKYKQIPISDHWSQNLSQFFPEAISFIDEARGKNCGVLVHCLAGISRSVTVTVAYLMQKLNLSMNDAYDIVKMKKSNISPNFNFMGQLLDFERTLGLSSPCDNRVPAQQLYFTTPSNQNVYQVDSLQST
Chain of Alpha-2C adrenergic receptor (Homo sapiens) (P18825 whole entry, looked up): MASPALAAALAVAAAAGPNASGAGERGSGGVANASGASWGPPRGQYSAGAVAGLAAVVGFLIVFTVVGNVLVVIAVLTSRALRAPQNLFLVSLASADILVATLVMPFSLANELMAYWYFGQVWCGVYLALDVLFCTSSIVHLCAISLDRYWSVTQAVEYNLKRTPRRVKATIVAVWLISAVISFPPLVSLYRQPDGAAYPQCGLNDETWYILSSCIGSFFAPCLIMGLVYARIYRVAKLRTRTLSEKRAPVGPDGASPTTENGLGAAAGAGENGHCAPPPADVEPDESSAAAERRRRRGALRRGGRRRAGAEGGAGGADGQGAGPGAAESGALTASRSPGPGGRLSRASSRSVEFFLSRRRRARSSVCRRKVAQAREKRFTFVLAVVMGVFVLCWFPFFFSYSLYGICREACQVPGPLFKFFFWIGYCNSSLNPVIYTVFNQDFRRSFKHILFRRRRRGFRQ
Chain of Voltage-gated potassium channel subunit beta-2 (Rattus norvegicus) (P62483 whole entry, looked up): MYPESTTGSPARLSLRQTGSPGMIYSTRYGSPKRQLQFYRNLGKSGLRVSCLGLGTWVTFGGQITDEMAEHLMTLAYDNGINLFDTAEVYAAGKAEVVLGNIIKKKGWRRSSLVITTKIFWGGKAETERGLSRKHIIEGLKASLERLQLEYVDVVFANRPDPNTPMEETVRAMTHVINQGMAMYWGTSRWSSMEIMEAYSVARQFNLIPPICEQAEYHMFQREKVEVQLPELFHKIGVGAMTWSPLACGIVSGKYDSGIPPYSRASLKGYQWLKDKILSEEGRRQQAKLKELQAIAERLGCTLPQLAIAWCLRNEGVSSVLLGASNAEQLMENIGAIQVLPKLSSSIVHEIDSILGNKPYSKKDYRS

Row | Compound | cell count [1] | inhibition [1] | inhibition [2] | nuclei count [2] | z-score [3, 10] | z-score [3, 11] | z-score [3, 12] | inhibition [4] | fluorescence slope [5] | NADPH fluorescence slope [6] | slope [7] | outcome [8] | inhibition [9]
1 | O=C(CNC1C(=O)Nc2ccccc21)Sc1ccccc1 (stereo unspecified) | 636 | -12.1% (inactive) | -63.1% (inactive) | 118% | 1.09 | -0.106 | -0.738 | 14.4% (inactive) | -0.383 (inactive) | -1.8e-06 (inactive) | 0.00502 (inactive) | inactive | -11.8% (inactive)
2 | c1csc(-c2nn3c(C4CCCCC4)nnc3s2)c1 | 623 | -8.5% (inactive) | -52.2% (inactive) | 155% | -1.83 | -0.584 | 2.62 | -15% (inactive) | -0.426 (inactive) | -0.00015 (inactive) | 0.00407 (inactive) | inactive | 13.7% (inactive)
3 | C1CCCN(CCCCN2CCCCCC2)CC1 | 575 | -1.5% (inactive) | -211% (inactive) | 129% | -2.5 | 1.44 | -0.0614 | -5.89% (inactive) | -0.456 (inactive) | -0.000347 (inactive) | 0.00726 (inactive) | inactive | -11.5% (inactive)
4 | Clc1ccc(-c2cn3c(n2)CCC3)cc1 | 567 | -16.9% (inactive) | 0.7% (inactive) | 171% | -1.6 | 1.21 | 1.33 | -6.86% (inactive) | -0.504 (inactive) | -9.3e-05 (inactive) | 0.00501 (inactive) | inactive | 3.42% (inactive)
5 | COc1ccc(CCNC(=O)c2ccc(=O)[nH]n2)cc1OC | 452 | -9.3% (inactive) | -124% (inactive) | 113% | -0.121 | -0.331 | -0.384 | 7.48% (inactive) | -0.517 (inactive) | -0.000115 (inactive) | 0.00414 (inactive) | inactive | 1.24% (inactive)
6 | CCOC(=O)C(c1ccccc1)N1CCN(c2ccc(OC)cc2)CC1 (stereo unspecified) | 365 | -5.2% (inactive) | -72.8% (inactive) | 146% | -0.336 | -0.989 | -1.39 | 11.4% (inactive) | -0.422 (inactive) | -0.000118 (inactive) | 0.00552 (inactive) | inactive | -10% (inactive)
7 | COC(=O)c1ccc(Cn2cnc3c(sc4nc(N5CCOCC5)c5c(c43)CCCC5)c2=O)o1 | 505 | 10.2% (inactive) | -144% (inactive) | 132% | -0.452 | 0.953 | 0.541 | -7.01% (inactive) | -0.47 (inactive) | -2.7e-05 (inactive) | 0.00736 (inactive) | inactive; toxic | 6.85% (inactive)
8 | COc1ccccc1C(CC(=O)Nc1nccs1)c1ccco1 (stereo unspecified) | 354 | -14.3% (inactive) | -98.9% (inactive) | 155% | -0.704 | -0.887 | -0.714 | 1.75% (inactive) | -0.398 (inactive) | -7.2e-05 (inactive) | 0.00663 (inactive) | inactive | 31.8% (inactive)
9 | Cc1cc(C(F)(F)F)c(C#N)c(SCC(=O)NC2CC2)n1 | 541 | -11.5% (inactive) | 2.6% (inactive) | 99.8% | 1.52 | -0.242 | -0.534 | 15.5% (inactive) | -0.514 (inactive) | -3.6e-05 (inactive) | 0.0063 (inactive) | inactive | 7.84% (inactive)
10 | Cn1c(=O)c2c(nc(N3CCN(Cc4ccccc4)CC3)n2CC(=O)c2ccccc2)n(C)c1=O | 669 | 0.5% (inactive) | -198% (inactive) | 155% | 0.319 | -0.211 | 0.974 | 7.73% (inactive) | -0.533 (inactive) | -0.000101 (inactive) | 0.00454 (inactive) | inactive | -14.6% (inactive)
11 | COc1ccccc1Nc1ncc(-c2cccs2)s1 | 545 | -13.8% (inactive) | -286% (inactive) | 200% | -0.0769 | -1.21 | 0.25 | 1.48% (inactive) | -0.5 (inactive) | -5.4e-05 (inactive) | 0.00327 (inactive) | inactive | 11.6% (inactive)
12 | O=C(c1cncc(Br)c1)N1CCCc2ccccc21 | 517 | -1.1% (inactive) | 51.3% (inactive) | 97.5% | 0.808 | -0.814 | -0.316 | -7.86% (inactive) | -0.448 (inactive) | -1.4e-05 (inactive) | 0.00474 (inactive) | inactive | -3.67% (inactive)
